# Compound activity from PubChem.
# Compounds with a hit are over-represented: about 2.9% of the library has one in this group of screens.
# TRPC4 agonist: opens the mouse TRPC4 cation channel; Q9QUQ5; HEK293 TRPC4beta/mu-opioid, Fluo4 calcium fluorescence; active compounds read high; B-score at 10 µM; 310,000 compounds, 0.49% hits; AID 2237;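 active means B-score above 5 SD of library B-scores, and initial fluorescence ratio not above library mean plus 5 SD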;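 further: positive B-score marks a calcium rise read as TRPC4 activation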
#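 System – HEK293 cells stably co-expressing mouse TRPC4beta and mu-opioid receptor · Signal – Fluo4 calcium-sensitive dye fluorescence, kinetic, 1 Hz baseline · Benchmarks – buffer (low) and maximal DAMGO (high) · Read-out – B score of integrated fluorescence ratio per well · Incubation – dye loading 45 min room temperature, 110 s kinetic read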
# TRPC6 inh: blocks the mouse TRPC6 cation channel | AID 2553 | B-score at 10 µM | Q61143 | HEK293-TRPC6, membrane potential dye, ACh-evoked depolarization; active compounds read low | 310,000 compounds, 1.1% hits;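 active means B-score under library mean minus 3 SD, initial fluorescence not abnormally high, positive integrated signal ratio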;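 further: B-score derived from integrated fluorescence ratio over the kinetic read; more negative B-score means stronger inhibition of depolarization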
# Target sequence (Q61143 whole entry, looked up): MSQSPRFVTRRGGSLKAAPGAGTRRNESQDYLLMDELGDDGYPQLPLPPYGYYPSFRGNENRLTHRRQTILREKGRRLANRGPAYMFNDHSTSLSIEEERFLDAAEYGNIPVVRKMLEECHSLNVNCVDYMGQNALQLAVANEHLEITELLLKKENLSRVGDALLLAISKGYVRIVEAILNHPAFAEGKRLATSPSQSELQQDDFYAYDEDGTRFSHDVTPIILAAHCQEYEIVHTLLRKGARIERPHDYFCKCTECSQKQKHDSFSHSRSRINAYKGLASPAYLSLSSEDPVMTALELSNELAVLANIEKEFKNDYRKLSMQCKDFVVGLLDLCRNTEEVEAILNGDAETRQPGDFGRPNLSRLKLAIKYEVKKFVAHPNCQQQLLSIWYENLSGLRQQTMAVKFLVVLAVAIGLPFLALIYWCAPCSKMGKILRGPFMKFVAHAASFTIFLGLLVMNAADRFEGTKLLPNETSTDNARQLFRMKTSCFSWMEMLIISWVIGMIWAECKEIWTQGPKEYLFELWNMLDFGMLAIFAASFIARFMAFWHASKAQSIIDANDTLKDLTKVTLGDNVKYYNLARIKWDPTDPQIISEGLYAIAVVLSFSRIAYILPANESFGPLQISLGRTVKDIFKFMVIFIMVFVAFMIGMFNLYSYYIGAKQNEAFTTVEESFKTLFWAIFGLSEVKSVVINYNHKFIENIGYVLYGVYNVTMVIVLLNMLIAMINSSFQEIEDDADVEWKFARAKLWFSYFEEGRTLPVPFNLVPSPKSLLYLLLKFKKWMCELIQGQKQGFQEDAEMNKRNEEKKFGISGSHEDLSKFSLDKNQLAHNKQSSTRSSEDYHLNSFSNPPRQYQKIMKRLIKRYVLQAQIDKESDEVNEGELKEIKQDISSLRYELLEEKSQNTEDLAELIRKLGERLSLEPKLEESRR
# TRPC6 activator: mouse TRPC6 channel activation; Q61143; HEK293-TRPC6 membrane potential dye fluorescence; active compounds read high; B-score at 10 µM; 310,000 compounds, 0.13% hits; AID 2550;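 active means B-score of the integrated fluorescence ratio above library mean plus 3 SD, and starting fluorescence ratio within library mean plus 5 SD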;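 further: higher score means more depolarization so channel activation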
# Kir21 block: blocks the mouse Kir2.1 inward-rectifier potassium channel; P35561; HEK293-Kir2.1, FluxOR thallium flux fluorescence; active compounds read low; B-score at 10 µM; 310,000 compounds, 0.85% hits;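 active means fluorescence ratio B-score at or below minus 3 SD of library scores, with starting-brightness B-score within 2 SD, cut at about -4.2 in these data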;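 further: channel flux triggered by added potassium and thallium sulfate stimulus; B-score of peak minus minimum fluorescence over baseline after thallium stimulus; more negative B-score means stronger Kir2.1 block with less thallium influx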
# TRPC4 block: TRPC4 (mouse) channel inhibition; Q9QUQ5; HEK293 TRPC4beta/mu-opioid, DAMGO-evoked Fluo4 calcium flux; active compounds read low; B-score at 10 µM; 300,000 compounds, 0.39% hits; AID 2247;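 active means B-score over 3 SD under the library average, no early fluorescence shift, positive overall ratio signal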
#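 Assay system: TRPC4beta/mu-opioid receptor HEK293 cell line; compound dosing: single concentration per test compound; detection: Fluo4 Ca2+ flux fluorescence; evaluation: per-well B score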
# TRPC4 potent: allosteric potentiators of mouse TRPC4 channel; Q9QUQ5; HEK293 TRPC4beta/mu-opioid, DAMGO EC20, Fluo-4 Ca2+ flux; active compounds read high; B-score at 10 µM; 310,000 compounds, 0.42% hits; AID 2227;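 active means B-score of calcium response area above 5 SD of library B-scores, with initial fluorescence ratio within 5 SD of library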;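 further: B-score of integrated fluorescence ratio over time as area under calcium response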
# hERG inh: counter-screen for Kir2.1 inhibitors: effect on human hERG. inhibition, % at 10 µM. shares compounds with Kir21 block. 320 compounds, 20% hits. hERG-expressing cells, thallium flux. AID 2236;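 further: host cells are CHO cells stably expressing hERG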
# KCNK9 spec: selectivity of Kir2.1 inhibitors: effect on human KCNK9. shares compounds with Kir21 block. KCNK9-expressing cells, ion flux inhibition. inhibition, % at 10 µM. 320 compounds, 5% hits. AID 2329
# Kir2-1 patch inh: blocks mouse Kir2.1 current in automated electrophysiology; inhibition, % at 25 µM; Kir2.1 cells, automated patch-clamp current inhibition; shares compounds with Kir21 block; 320 compounds, 71% hits; AID 463252
# TRPC4 spec 2: second check of whether TRPC6 inhibitors also affect mouse TRPC4; HEK293 TRPC4/MOR, membrane potential dye fluorescence; channel activated by saturating DAMGO dose; inhibition, % at 10 µM; 920 compounds, 42% hits; shares compounds with TRPC6 inh;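 active means compounds whose fluorescence signal differed from control wells by over 3 SD, either direction, in both duplicate plates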
# TRPC4 spec: tests whether TRPC6 inhibitors also affect mouse TRPC4; shares compounds with TRPC6 inh; HEK293 TRPC4/mu-opioid, membrane potential fluorescence; activity change, negative = inhibition, % at 10 µM; 920 compounds, 61% hits; AID 2777;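 active means rise or fall in signal beyond 3 SD of buffer-only wells in both replicate plates, either sign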;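 further: integrated kinetic ratio of fluorescence range over baseline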
# HEK293 counter 2: second check of TRPC6 inhibitor effects in parental HEK293 cells; signal change vs control, % at 10 µM; parental HEK293 membrane potential dye fluorescence; maximal acetylcholine challenge after compound addition; shares compounds with TRPC6 inh; 920 compounds, 31% hits; AID 2779;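 active means membrane potential signal moving either way by over 3 SD of the maximum-effect control, in both duplicate plates, meaning non-specific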
# HEK293 MPD ctr: parental HEK293 nonspecific activity of TRPC6 inhibitors; shares compounds with TRPC6 inh; parental HEK293 membrane potential dye fluorescence; membrane potential signal change, % at 10 µM; 920 compounds, 60% hits; AID 2780;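 active means membrane potential signal shifting up or down by more than 3 SD of buffer-only wells, on both duplicate plates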
# TRPC6 block conf: confirmation of mouse TRPC6 inhibitors; 3,300 compounds, 43% hits; HEK293-TRPC6, membrane potential dye, ACh-evoked depolarization; shares compounds with TRPC6 inh; inhibition, % at 10 µM;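 active means fluorescence ratio falls more than 5 SD below the full-stimulation control mean, in both duplicate runs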;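 further: integrated fluorescence ratio of peak minus minimum over baseline after agonist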
# Starred values were filed as active, the others as inactive; i = inactive; . = no result given. Unless noted, how the calls were made is not given here.
SMILES,TRPC4 agonist,TRPC6 inh,TRPC6 activator,Kir21 block,TRPC4 block,TRPC4 potent,others
COc1ccc(C(CN(C)C)C2(O)CCCCC2)cc1 (stereo unspecified),i,i,i,-0.75,i,i,
Cc1[nH]c2ccc(OC(F)(F)F)cc2c1CCNCc1ccc(Cl)cc1,i,i,i,-7.16*,i,i,
Clc1cccc(N2CCNCC2)c1,i,i,i,-0.29,i,i,
OC(CN1CCC(c2c[nH]c3ccccc23)CC1)C(F)(F)F (stereo unspecified),i,i,i,2.16,i,i,
CCCC(=O)NC(Oc1ccc(OC)cc1)C(Cl)(Cl)Cl (stereo unspecified),i,i,i,-5.67*,i,i,
COc1ccc(CNCCc2c[nH]c3ccccc23)c(OC)c1C,182*,i,i,-8.42*,i,i,hERG inh=i;KCNK9 spec=i;Kir2-1 patch inh=4.1%*
Cc1ccc(C(C)C)c(OCC#CCN2CCCC2)c1,i,i,i,-4.21*,i,i,
O=c1[nH]cc(COCC(F)(F)C(F)(F)C(F)(F)F)c(=O)[nH]1,i,i,i,-1.55,i,i,
CNCC(C)c1ccccc1 (stereo unspecified),i,i,i,-1.03,i,i,
CN1CCN(c2ccc([N+](=O)[O-])c3cccnc23)CC1,64*,i,i,0.57,i,18*,
Cc1cc(OC(=O)N(C)C)nc(SCc2c(Cl)cccc2Cl)n1,i,i,i,-0.03,i,11*,
COc1ccc(C(=O)OC2C[C@H]3CC[C@@H](C2)N3O)cc1OC (stereo partly specified),i,i,i,-0.09,i,i,
C/C=C1\CN2[C@H]3C[C@@]45c6ccccc6N(C)[C@H]4[C@@H]2CC1C3[C@H]5O (stereo partly specified),i,i,i,0.51,i,i,
COc1ccc(CN2CCCC(C(=O)c3sccc3C)C2)cc1O (stereo unspecified),i,i,i,-6.18*,-7*,i,hERG inh=i;KCNK9 spec=i;Kir2-1 patch inh=i
COc1ccc(CC2c3cc(OC)c(OC)cc3CCN2C)cc1O (stereo unspecified),i,i,i,0.21,i,i,
CN1CCCN(c2ccc([N+](=O)[O-])nc2)CC1,i,i,i,2.49,i,i,
CN(C)C(=O)Oc1c(Cl)cc(Cl)c2ccccc12,i,i,i,0.32,i,i,
Cc1ccc(CC(=O)N2CCN(Cc3ccccc3)CC2)cc1,i,i,i,0.81,i,i,
COc1ccc(CN2CCN(Cc3ccccc3)CC2)c(OC)c1,i,i,i,-0.83,i,i,
COc1ccc2ccccc2c1CNCCc1ccccc1,i,-7.84*,i,-8.95*,i,i,hERG inh=i;KCNK9 spec=i;Kir2-1 patch inh=29.0%*;TRPC4 spec 2=i;TRPC4 spec=16.1%*;HEK293 counter 2=i;HEK293 MPD ctr=5.0%*;TRPC6 block conf=66.4%*
O=[N+]([O-])c1ccc(N2CCNCC2)cc1NCc1ccco1,i,i,i,-4.42*,i,i,
COc1cc(C)c(CNCCc2c[nH]c3ccccc23)cc1C,144*,i,i,-6.92*,i,i,hERG inh=i;KCNK9 spec=i;Kir2-1 patch inh=9.0%*
Nc1cc(N2CCNCC2)ccc1[N+](=O)[O-],77*,i,i,-0.27,i,26*,
CCOC(=O)c1c(C=O)c2ccccc2n1Cc1ccccc1F,i,i,i,-0.06,i,i,
C[N+]1(C)C2CCC1CC(OC(=O)c1ccco1)C2 (stereo unspecified),i,i,i,-1.36,i,i,
SMILES,TRPC4 agonist,TRPC6 inh,TRPC6 activator,Kir21 block,TRPC4 block,TRPC4 potent,others
Cc1ccccc1CN1CCN(Cc2ccccc2)CC1,i,i,i,-4.65*,i,i,
CC1CCCC(NC(=O)CNC(=S)N2CC3CC(C2)c2cccc(=O)n2C3)C1C (stereo unspecified),i,i,i,-0.21,i,i,
Cc1cccc(C)c1N1CCN(c2c(C)cccc2C)CC1,i,i,i,2.77,i,i,
O=[N+]([O-])c1ccc(N2CCNCC2)cc1N1CCCCCC1,i,i,i,-1.11,i,18*,
Fc1ccccc1CNCCc1c[nH]c2ccccc12,i,i,i,-0.86,i,i,
CN(C)C(=O)Oc1ccc2c(=O)c(Oc3ccccc3Br)coc2c1,i,i,i,-1.02,i,i,
c1ccc2oc(N3CCNCC3)nc2c1,72*,i,i,0.06,i,44*,
COc1ccc(-[n+]2c(-c3ccccc3)cc(-c3ccc(C)cc3)cc2-c2ccccc2)cc1,i,-9.12*,i,-12.8*,i,i,TRPC4 spec 2=i;TRPC4 spec=16.9%*;HEK293 counter 2=i;HEK293 MPD ctr=17.5%*;TRPC6 block conf=70.4%*
COc1ccc(CNCCc2ccc3c(c2)OCO3)cc1Br,107*,i,i,-11.5*,i,i,hERG inh=46.0%*;KCNK9 spec=i;Kir2-1 patch inh=82.5%*
